Assay results: ChEMBL document CHEMBL3243987 (J Med Chem, 1979)
≈ marks a conversion by molar mass, not a printed value.

Key:
[1] = tested on: L1210; assay: Antitumor activity against mouse L1210 cells allografted in BDF/1 hybrid mouse assessed as increase in life span at 30 mg/kg, ip first dose treated 24 hrs after tumor implantation and on day 4 and 7; assay type: functional; settings: route intraperitoneal
How it was run: (§1)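 Male BDF/1 hybrid mice were inoculated ip with 10⁵ L-1210 leukemia cells and then given three doses (mg/kg × 3). The read-out was percent increase in life span (% ILS) compared with untreated control animals, reported at the optimal dose.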

[2] = tested on: CCRF-CEM; assay: Antitumor activity against human CCRF-CEM assessed as growth inhibition; assay type: functional; settings: read-out: ID50 (the source's name)
[3] = tested on: Lacticaseibacillus casei; assay: Antimicrobial activity against folate-dependent Lactobacillus casei ATCC 7469 assessed as growth inhibition; assay type: functional, organism-based
[4] = target: Dihydrofolate reductase (Lactobacillus casei, UniProt P00381); assay: Inhibition of Lactobacillus casei ATCC 7469 dihydrofolate reductase; set-up: species or system Lacticaseibacillus casei
[5] = target: T1, Thymidylate synthase (Lactobacillus casei, UniProt P00469); assay: Inhibition of Lactobacillus casei ATCC 7469 thymidylate synthase; set-up: species or system Lacticaseibacillus casei
T1 sequence (P00469 whole entry): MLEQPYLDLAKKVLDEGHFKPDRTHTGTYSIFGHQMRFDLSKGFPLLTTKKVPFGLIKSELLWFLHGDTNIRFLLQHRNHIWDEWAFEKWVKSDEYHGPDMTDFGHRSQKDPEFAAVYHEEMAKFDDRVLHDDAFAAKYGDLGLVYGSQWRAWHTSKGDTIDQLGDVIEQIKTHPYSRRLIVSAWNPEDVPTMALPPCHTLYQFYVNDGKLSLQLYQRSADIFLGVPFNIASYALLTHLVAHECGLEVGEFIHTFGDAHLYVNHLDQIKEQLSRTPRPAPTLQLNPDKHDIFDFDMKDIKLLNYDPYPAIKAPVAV

[6] = tested on: L1210; assay: Antitumor activity against mouse L1210 cells allografted in BDF/1 hybrid mouse assessed as increase in life span at 400 mg/kg, ip first dose treated 24 hrs after tumor implantation and on day 4 and 7; assay type: functional; settings: route intraperitoneal; how it was run: as §1
[7] = tested on: L1210; assay: Antitumor activity against mouse L1210 cells allografted in BDF/1 hybrid mouse assessed as increase in life span at 50 to 200 mg/kg, ip first dose treated 24 hrs after tumor implantation and on day 4 and 7; assay type: functional; settings: dose mg/kg 50-200; route intraperitoneal; how it was run: as §1
[8] = tested on: L1210; assay: Antitumor activity against mouse L1210 cells allografted in BDF/1 hybrid mouse assessed as increase in life span at 200 mg/kg, ip first dose treated 24 hrs after tumor implantation and on day 4 and 7; assay type: functional; settings: route intraperitoneal; how it was run: as §1

Chain of Dihydrofolate reductase (P00381 whole entry): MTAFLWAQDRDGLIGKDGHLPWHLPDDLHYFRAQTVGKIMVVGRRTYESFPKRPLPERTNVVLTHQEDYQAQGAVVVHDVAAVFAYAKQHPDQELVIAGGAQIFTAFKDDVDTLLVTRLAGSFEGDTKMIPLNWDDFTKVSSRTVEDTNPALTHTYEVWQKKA

Row | SMILES | ILS at 30 mg/kg [1] [%] | IC50 [2] [µg/mL] | IC50 [3] [µg/mL] | IC50 [4] [nM] | IC50 [5] [nM] | ILS at 400 mg/kg [6] [%] | ILS [7] [%] | ILS at 200 mg/kg [8] [%]
1 | CN(Cc1cnc2nc(N)nc(N)c2n1)c1ccc(C(=O)N[C@@H](CCC(=O)O)C(=O)O)cc1 [METHOTREXATE] | 88 | 0.02 (≈ 0.044 µM) |  |  |  |  |  | 
2 | COC(=O)C[C@H](NC(=O)Nc1ccc(N(C)Cc2cnc3nc(N)nc(N)c3n2)cc1)C(=O)OC |  | 3.9 (≈ 8.07 µM) | 0.006 (≈ 0.0124 µM) | 600 |  |  |  | 
3 | CN(Cc1cnc2nc(N)nc(N)c2n1)c1ccc(NC(=O)NC(CC(=O)O)C(=O)O)cc1 (racemic) |  | 3.2 (≈ 7.03 µM) | 0.15 (≈ 0.329 µM) | 50 | 190000 | 22 |  | 
4 | COC(=O)CCC1NC(=O)N(c2ccc(N(C)Cc3cnc4nc(N)nc(N)c4n3)cc2)C1=O (racemic) |  | 6.7 (≈ 14.4 µM) | 0.104 (≈ 0.223 µM) | 4000 |  |  | 0 | 
5 | COC(=O)CC[C@H](NC(=O)Nc1ccc(N(C)Cc2cnc3nc(N)nc(N)c3n2)cc1)C(=O)OC |  | 3.5 (≈ 7.03 µM) | 0.006 (≈ 0.0121 µM) | 300 |  |  |  | 
6 | CN(Cc1cnc2nc(N)nc(N)c2n1)c1ccc(NC(=O)NC(CCC(=O)O)C(=O)O)cc1 (racemic) |  | 0.4 (≈ 0.852 µM) | 0.008 (≈ 0.017 µM) | 80 | 250000 |  |  | 55
